A value given as a limit tells only on which side of the number the result lay.

In series [1] the test system is Human immunodeficiency virus 1. As to the kind of experiment: Antiviral activity against HIV1 isolate R8 harboring reverse transcriptase K103N and Y181C mutant infected in human MT4 cells assessed as inhibition of viral replication after 72 hrs in presence of 50% human serum. It is filed as functional. The settings on record: Human immunodeficiency virus 1, isolate R8, MT4, 72 h. The procedure, abridged: (§1)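 Multiple-cycle assay: MT-4 cells (2.5 × 10^5) infected with R8-based virus at low MOI, no inhibitor, 24 h at 37°C, 5% CO2; washed, reseeded at 5 × 10^4 cells in RPMI 1640 with 10% FBS or 50% type AB human serum; threefold serial dilutions from 833 nM to 0.32 nM; 72 h; p24 in medium by AlphaScreen; EC95 = lowest concentration giving ≥95% p24 reduction versus untreated.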

Series [2] deals with Human immunodeficiency virus 1. Put plainly: Antiviral activity against HIV1 isolate R8 harboring reverse transcriptase Y181C mutant infected in human MT4 cells assessed as inhibition of viral replication after 72 hrs in presence of 50% human serum. It is filed as functional. The following applies: Human immunodeficiency virus 1, isolate R8, MT4, 72 h. Put shortly:
as §1

Series [3] deals with Human immunodeficiency virus 1. As to the kind of experiment: Antiviral activity against HIV1 isolate R8 harboring reverse transcriptase K103N mutant infected in human MT4 cells assessed as inhibition of viral replication after 72 hrs in presence of 50% human serum. It is filed as functional. The settings on record: Human immunodeficiency virus 1, isolate R8, MT4, 72 h. The procedure, abridged:
as §1

The subject of series [4] is Human immunodeficiency virus 1. As to the kind of experiment: Antiviral activity against HIV1 isolate R8 harboring wild type reverse transcriptase infected in human MT4 cells assessed as inhibition of viral replication after 72 hrs in presence of 50% human serum. It is filed as functional. The following applies: Human immunodeficiency virus 1, isolate R8, MT4, 72 h. The procedure, abridged: as §1

In series [5] the test system is Human immunodeficiency virus 1. As to the kind of experiment: Antiviral activity against HIV1 isolate R8 harboring reverse transcriptase K103N and Y181C mutant infected in human MT4 cells assessed as inhibition of viral replication after 72 hrs in presence of 10% FBS. It is filed as functional. The following applies: Human immunodeficiency virus 1, isolate R8, MT4, 72 h. The procedure, abridged:
as §1

For series [6], the system named is Human immunodeficiency virus 1. Put plainly: Antiviral activity against HIV1 isolate R8 harboring reverse transcriptase Y181C mutant infected in human MT4 cells assessed as inhibition of viral replication after 72 hrs in presence of 10% FBS. It is filed as functional. The following applies: Human immunodeficiency virus 1, isolate R8, MT4, 72 h. Put shortly: as §1

Series [7] concerns Human immunodeficiency virus 1. As to the kind of experiment: Antiviral activity against HIV1 isolate R8 harboring reverse transcriptase K103N mutant infected in human MT4 cells assessed as inhibition of viral replication after 72 hrs in presence of 10% FBS. It is filed as functional. The settings on record: Human immunodeficiency virus 1, isolate R8, MT4, 72 h. Put shortly: as §1

Series [8] relates to Human immunodeficiency virus 1. Put plainly: Antiviral activity against HIV1 isolate R8 harboring wild type reverse transcriptase infected in human MT4 cells assessed as inhibition of viral replication after 72 hrs in presence of 10% FBS. It is filed as functional. The following applies: Human immunodeficiency virus 1, isolate R8, MT4, 72 h. The procedure, abridged:
as §1

Series [9] relates to Plasma. Put plainly: Plasma protein binding in HIV1 infected patient. The settings on record: human. It is filed as ADME, cell-free.
For series [10], the system named is Plasma. As to the kind of experiment: Plasma protein binding in healthy human at 200 mg/kg. It is filed as ADME, organism-based. Also noted: dose 200 mg/kg. The following applies: in vivo.
Series [11] concerns Human immunodeficiency virus 1. As to the kind of experiment: Ratio of EC95 for HIV1 isolate R8 harboring reverse transcriptase K103N and Y181C mutant in presence of 50% human serum to EC95 for HIV1 isolate R8 harboring wild type reverse transcriptase in presence of 50% human serum. It is filed as functional. The procedure, abridged: (§2)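 Ratios of EC95 values from the MT-4 multiple-cycle assay: R8 variants infected 24 h at low MOI, then reseeded in RPMI 1640 with 10% FBS or 50% type AB human serum with threefold dilutions (833–0.32 nM) for 72 h; p24 by AlphaScreen; EC95 = lowest concentration cutting p24 ≥95% versus untreated controls.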

For series [12], the system named is Human immunodeficiency virus 1. As to the kind of experiment: Ratio of EC95 for HIV1 isolate R8 harboring reverse transcriptase K103N mutant in presence of 50% human serum to EC95 for HIV1 isolate R8 harboring wild type reverse transcriptase in presence of 50% human serum. It is filed as functional. Put shortly:
as §2

In series [13] the test system is Human immunodeficiency virus 1. As to the kind of experiment: Ratio of EC95 for HIV1 isolate R8 harboring reverse transcriptase Y181C mutant in presence of 50% human serum to EC95 for HIV1 isolate R8 harboring wild type reverse transcriptase in presence of 50% human serum. It is filed as functional. Put shortly:
as §2

Series [14] has as its system Human immunodeficiency virus 1. As to the kind of experiment: Antiviral activity against HIV1 isolate R8 harboring reverse transcriptase L100I and K103N mutant relative to drug-sensitive HIV1 CNDO. It is filed as functional.
The subject of series [15] is Human immunodeficiency virus 1. As to the kind of experiment: Antiviral activity against HIV1 isolate R8 harboring reverse transcriptase Y181C and K103N mutant relative to drug-sensitive HIV1 CNDO. It is filed as functional.
Series [16] has as its system Human immunodeficiency virus 1. As to the kind of experiment: Antiviral activity against HIV1 isolate R8 harboring reverse transcriptase Y181I mutant relative to drug-sensitive HIV1 CNDO. It is filed as functional.
Series [17] concerns Human immunodeficiency virus 1. As to the kind of experiment: Antiviral activity against HIV1 isolate R8 harboring reverse transcriptase F227C mutant relative to drug-sensitive HIV1 CNDO. It is filed as functional.
For series [18], the system named is Human immunodeficiency virus 1. Put plainly: Antiviral activity against HIV1 isolate R8 harboring reverse transcriptase M230L mutant relative to drug-sensitive HIV1 CNDO. It is filed as functional.
Series [19] has as its system Human immunodeficiency virus 1. As to the kind of experiment: Antiviral activity against HIV1 isolate R8 harboring reverse transcriptase K101P mutant relative to drug-sensitive HIV1 CNDO. It is filed as functional.
For series [20], the system named is Human immunodeficiency virus 1. As to the kind of experiment: Antiviral activity against HIV1 CRF02_AG harboring mutant reverse transcriptase relative to HIV1 CNDO with wild type reverse transcriptase. It is filed as functional. Put shortly: (§3)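 Single-cycle PhenoScreen assay run by Monogram Biosciences, using viruses carrying RT sequences from clinical isolates, subtypes/CRFs or PI/NRTI-resistant clade B viruses; nine serial drug concentrations; activity expressed relative to drug-sensitive reference strain CNDO (protease and RT from NL4-3), with multidrug-resistant MDRC4 as assay-performance control.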

Series [21] concerns Human immunodeficiency virus 1. Put plainly: Antiviral activity against HIV1 CRF17_BF harboring mutant reverse transcriptase relative to HIV1 CNDO with wild type reverse transcriptase. It is filed as functional. Put shortly:
as §3

Series [22] concerns Human immunodeficiency virus 1. As to the kind of experiment: Antiviral activity against NRTI-, PI-resistant HIV1 harboring mutant reverse transcriptase relative to HIV1 CNDO with wild type reverse transcriptase. It is filed as functional. Put shortly: as §3
Series [23] deals with Human immunodeficiency virus 1. As to the kind of experiment: Antiviral activity against HIV1 clade B harboring mutant reverse transcriptase relative to HIV1 CNDO with wild type reverse transcriptase. It is filed as functional.
Series [24] deals with Human immunodeficiency virus 1. Put plainly: Antiviral activity against HIV1 CRF01_AE harboring mutant reverse transcriptase relative to HIV1 CNDO with wild type reverse transcriptase. It is filed as functional. Put shortly:
as §3

Series [25] deals with Human immunodeficiency virus 1. Put plainly: Antiviral activity against HIV1 clade A harboring mutant reverse transcriptase relative to HIV1 CNDO with wild type reverse transcriptase. It is filed as functional.
In series [26] the test system is Human immunodeficiency virus 1. As to the kind of experiment: Antiviral activity against HIV1 clade C harboring mutant reverse transcriptase relative to HIV1 CNDO with wild type reverse transcriptase. It is filed as functional.
Series [27] relates to Human immunodeficiency virus 1. Put plainly: Antiviral activity against HIV1 clade D harboring mutant reverse transcriptase relative to HIV1 CNDO with wild type reverse transcriptase. It is filed as functional.
Series [28] deals with Human immunodeficiency virus 1. Put plainly: Antiviral activity against HIV1 clade F1 harboring mutant reverse transcriptase relative to HIV1 CNDO with wild type reverse transcriptase. It is filed as functional.
The subject of series [29] is Human immunodeficiency virus 1. Put plainly: Antiviral activity against HIV1 clade G harboring mutant reverse transcriptase relative to HIV1 CNDO with wild type reverse transcriptase. It is filed as functional.
Series [30] has as its system Human immunodeficiency virus 1. Put plainly: Antiviral activity against HIV1 clade H harboring mutant reverse transcriptase relative to HIV1 CNDO with wild type reverse transcriptase. It is filed as functional.
The test system of series [31] is Human immunodeficiency virus 1. Put plainly: Antiviral activity against PI-resistant HIV1 harboring mutant reverse transcriptase relative to HIV1 CNDO with wild type reverse transcriptase. It is filed as functional. Put shortly: as §3
The subject of series [32] is Human immunodeficiency virus 1. As to the kind of experiment: Antiviral activity against NRTI-resistant HIV1 harboring mutant reverse transcriptase relative to HIV1 CNDO with wild type reverse transcriptase. It is filed as functional. The procedure, abridged: as §3

`O=C1Nc2ccc(Cl)cc2[C@@](C#CC2CC2)(C(F)(F)F)O1` [EFAVIRENZ]: the 95% effect concentration (EC95) in [1] was found to be 3390 nM; in series [2] it was 89 nM; in series [3], 1730 nM; in series [4], 38 nM; in series [5], 322 nM; in [6], 8.4 nM. The values for the EC95 in series [7] and in [8] were 245 nM and 3.8 nM, respectively. Also, the Activity with Plasma [9] and in the series with Plasma [10] was > 99.5% in each case.

Regarding `Cc1cc(C#N)cc(C)c1Oc1nc(Nc2ccc(C#N)cc2)nc(N)c1Br` [ETRAVIRINE], the “fold change (FC)” value in series [11] is 14; in [12], 1.1; in [13], 7; in [14] it was > 10; in [15], > 10; in series [16] it was > 10. In addition, the fold change (FC) in series [17], in series [18] and in series [19] was > 10 each time. Also, the EC95 worked out at 542 nM in series [1]; 266 nM in series [2]; 43 nM in [3]; 38 nM in series [4]; 56 nM in [5]; 26 nM in [6]. Besides, the EC95 amounted to 6 nM in series [7] and 4 nM in series [8]. The Activity in the series on Plasma [9] and with Plasma [10] was > 99.5% each time.

With `Nc1ccn([C@@H]2CS[C@H](CO)O2)c(=O)n1` [LAMIVUDINE], the “fold change (FC)” value in [20] was 1.31; in series [21] it was 1.37; in series [22] it was 5.96.

Consider `Cc1ccnc2c1NC(=O)c1cccnc1N2C1CC1` [NEVIRAPINE], for which the “fold change (FC)” value was 1.25 in series [23]; 0.4 in [20]; 0.67 in series [24]; 0.94 in series [25]; 0.83 in series [21]; 0.7 in series [26]. Also, the “fold change (FC)” value in series [27] turned out to be 0.35; in series [28], 0.73; in series [29], 1.25; in [30], 0.13; in series [31] it was 1.05; in series [32] it was 0.49. In series [22], the “fold change (FC)” value is reported as 0.32. Moreover, the EC95 in series [1] is > 8000 nM; in series [2], > 8000 nM; in series [3], > 8000 nM; in series [4], 464 nM; in series [5], > 8000 nM; in series [6], > 8000 nM. The figures for the EC95 in series [7] and in [8] were > 8000 nM and 438 nM, respectively.

As for `C[C@H](Cn1cnc2c(N)ncnc21)OCP(=O)(O)O` [TENOFOVIR ANHYDROUS], the “fold change (FC)” value amounted to 0.94 in [23]; 0.93 in [20]; 0.78 in [24]; 0.95 in series [25]; 0.83 in series [21]; 0.97 in series [26]. Besides, the “fold change (FC)” value was 0.74 in [27]; 0.96 in series [28]; 0.96 in [29]; 0.67 in series [30]; 0.82 in series [31]; 1.97 in series [32]. Besides, the “fold change (FC)” value in series [22] was 2.43.

Source of the values: ChEMBL document CHEMBL1649436, “Antiviral activity of MK-4965, a novel nonnucleoside reverse transcriptase inhibitor” (Antimicrob Agents Chemother, 2009).
